System: U2OS
Experiment: Multiplex assay against U2OS
Assay type: toxicity, cell-based
Settings: human
How it was run: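 At seeding, live cells were stained with Hoechst33342, BioTracker Green Microtubule Cytoskeleton Dye, MitoTracker Red and Annexin V Alexa Fluor 680. After compound addition they were imaged on a CQ1 microscope at 37°C and 5% CO2, and CellPathfinder machine-learning gating sorted them into Hoechst high-intensity objects or normal cells, with normal cells further split into healthy, pyknosed or fragmented nuclei and pyknosed cells into mitotic or apoptotic. Tubulin, mitochondrial-mass and membrane-permeability phenotypes are given as per cents of cells with healthy nuclei.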

[1] = 12 h, 1 µM, compound concentration 1 uM, replicate 1
[2] = 12 h, 1 µM, compound concentration 1 uM, replicate 2
[3] = 12 h, 10 µM, compound concentration 10 uM, replicate 1
[4] = 12 h, 10 µM, compound concentration 10 uM, replicate 2
[5] = 24 h, 1 µM, compound concentration 1 uM, replicate 1
[6] = 24 h, 1 µM, compound concentration 1 uM, replicate 2
[7] = 24 h, 10 µM, compound concentration 10 uM, replicate 1
[8] = 24 h, 10 µM, compound concentration 10 uM, replicate 2
[9] = 48 h, 1 µM, compound concentration 1 uM, replicate 1
[10] = 48 h, 1 µM, compound concentration 1 uM, replicate 2
[11] = 48 h, 10 µM, compound concentration 10 uM, replicate 1
[12] = 48 h, 10 µM, compound concentration 10 uM, replicate 2

For `CCC(=O)OCC(=O)[C@@]1(OC(=O)CC)[C@@H](C)C[C@H]2[C@@H]3CCC4=CC(=O)C=C[C@]4(C)[C@@]3(Cl)[C@@H](O)C[C@@]21C` [BECLOMETHASONE DIPROPIONATE], the “Population Apoptotic (%)” value [1] was 84%, the “Population Fragmented Nuclei (%)” value [1] was 23% and the “Population Healthy Nuclei (%)” value [1] was 64%. The “Population Hoechst High Intensity Objects (%)” value [1] was 1%, the “Population Membrane Permeable-Phenotype (%)” value [1] was 11% and the “Population Mitochondria Different-Phenotype (%)” value [1] was 4%. For the same compound, the “Population Mitotic Cells (%)” value [1] was 15%, the “Population Normal (%)” value [1] was 98% and the “Population Pyknosed Nuclei (%)” value [1] was 12%. For the same compound, the “Population Tubulin-Different-Phenotype (%)” value [1] was 6%, the “Total Cell Count” value [1] was 160 and the “Population Apoptotic (%)” value [2] was 71%. The “Population Fragmented Nuclei (%)” value [2] was 18%, the “Population Healthy Nuclei (%)” value [2] was 75% and the “Population Hoechst High Intensity Objects (%)” value [2] was 0%. For the same compound, the “Population Membrane Permeable-Phenotype (%)” value [2] was 13%, the “Population Mitochondria Different-Phenotype (%)” value [2] was 8% and the “Population Mitotic Cells (%)” value [2] was 28%. The “Population Normal (%)” value [2] was 99%, the “Population Pyknosed Nuclei (%)” value [2] was 6% and the “Population Tubulin-Different-Phenotype (%)” value [2] was 4%. The “Total Cell Count” value [2] was 111, the “Population Apoptotic (%)” value [3] was 65% and the “Population Fragmented Nuclei (%)” value [3] was 42%. The “Population Healthy Nuclei (%)” value [3] was 40%, the “Population Hoechst High Intensity Objects (%)” value [3] was 4% and the “Population Membrane Permeable-Phenotype (%)” value [3] was 67%. The “Population Mitochondria Different-Phenotype (%)” value [3] was 73%, the “Population Mitotic Cells (%)” value [3] was 34% and the “Population Normal (%)” value [3] was 95%. The “Population Pyknosed Nuclei (%)” value [3] was 17%, the “Population Tubulin-Different-Phenotype (%)” value [3] was 80% and the “Total Cell Count” value [3] was 176. For the same compound, the “Population Apoptotic (%)” value [4] was 68%, the “Population Fragmented Nuclei (%)” value [4] was 12% and the “Population Healthy Nuclei (%)” value [4] was 69%. The “Population Membrane Permeable-Phenotype (%)” value [4] was 48%, the “Population Mitochondria Different-Phenotype (%)” value [4] was 97% and the “Population Mitotic Cells (%)” value [4] was 31%. For the same compound, the “Population Pyknosed Nuclei (%)” value [4] was 18%, the “Population Tubulin-Different-Phenotype (%)” value [4] was 97% and the “Total Cell Count” value [4] was 109. The “Population Apoptotic (%)” value [5] was 78%, the “Population Fragmented Nuclei (%)” value [5] was 21% and the “Population Healthy Nuclei (%)” value [5] was 67%. For the same compound, the “Population Hoechst High Intensity Objects (%)” value [5] was 2%, the “Population Membrane Permeable-Phenotype (%)” value [5] was 2% and the “Population Mitochondria Different-Phenotype (%)” value [5] was 4%. The “Population Mitotic Cells (%)” value [5] was 21%, the “Population Normal (%)” value [5] was 97% and the “Population Pyknosed Nuclei (%)” value [5] was 10%. The “Population Tubulin-Different-Phenotype (%)” value [5] was 1%, the “Total Cell Count” value [5] was 217 and the “Population Apoptotic (%)” value [6] was 87%. The “Population Fragmented Nuclei (%)” value [6] was 15%, the “Population Healthy Nuclei (%)” value [6] was 71% and the “Population Hoechst High Intensity Objects (%)” value [6] was 0%. For the same compound, the “Population Membrane Permeable-Phenotype (%)” value [6] was 6%, the “Population Mitochondria Different-Phenotype (%)” value [6] was 5% and the “Population Mitotic Cells (%)” value [6] was 12%. For the same compound, the “Population Normal (%)” value [6] was 99%, the “Population Pyknosed Nuclei (%)” value [6] was 13% and the “Population Tubulin-Different-Phenotype (%)” value [6] was 3%. For the same compound, the “Total Cell Count” value [6] was 123, the “Population Apoptotic (%)” value [7] was 74% and the “Population Fragmented Nuclei (%)” value [7] was 35%. For the same compound, the “Population Healthy Nuclei (%)” value [7] was 45%, the “Population Hoechst High Intensity Objects (%)” value [7] was 3% and the “Population Membrane Permeable-Phenotype (%)” value [7] was 40%. The “Population Mitochondria Different-Phenotype (%)” value [7] was 72%, the “Population Mitotic Cells (%)” value [7] was 25% and the “Population Normal (%)” value [7] was 96%. The “Population Pyknosed Nuclei (%)” value [7] was 18%, the “Population Tubulin-Different-Phenotype (%)” value [7] was 66% and the “Total Cell Count” value [7] was 174. The “Population Apoptotic (%)” value [8] was 64%, the “Population Fragmented Nuclei (%)” value [8] was 12% and the “Population Healthy Nuclei (%)” value [8] was 69%. For the same compound, the “Population Hoechst High Intensity Objects (%)” value [8] was 9%, the “Population Membrane Permeable-Phenotype (%)” value [8] was 43% and the “Population Mitochondria Different-Phenotype (%)” value [8] was 86%. The “Population Mitotic Cells (%)” value [8] was 35%, the “Population Normal (%)” value [8] was 90% and the “Population Pyknosed Nuclei (%)” value [8] was 17%. The “Population Tubulin-Different-Phenotype (%)” value [8] was 76%, the “Total Cell Count” value [8] was 106 and the “Population Apoptotic (%)” value [9] was 91%. For the same compound, the “Population Fragmented Nuclei (%)” value [9] was 22%, the “Population Healthy Nuclei (%)” value [9] was 68% and the “Population Hoechst High Intensity Objects (%)” value [9] was 2%. The “Population Membrane Permeable-Phenotype (%)” value [9] was 5%, the “Population Mitochondria Different-Phenotype (%)” value [9] was 2% and the “Population Mitotic Cells (%)” value [9] was 8%. For the same compound, the “Population Normal (%)” value [9] was 97%, the “Population Pyknosed Nuclei (%)” value [9] was 9% and the “Population Tubulin-Different-Phenotype (%)” value [9] was 2%. The “Total Cell Count” value [9] was 268, the “Population Apoptotic (%)” value [10] was 85% and the “Population Fragmented Nuclei (%)” value [10] was 10%. For the same compound, the “Population Healthy Nuclei (%)” value [10] was 75%, the “Population Membrane Permeable-Phenotype (%)” value [10] was 8% and the “Population Mitochondria Different-Phenotype (%)” value [10] was 5%. For the same compound, the “Population Mitotic Cells (%)” value [10] was 14%, the “Population Pyknosed Nuclei (%)” value [10] was 14% and the “Population Tubulin-Different-Phenotype (%)” value [10] was 3%. For the same compound, the “Total Cell Count” value [10] was 152, the “Population Apoptotic (%)” value [11] was 80% and the “Population Fragmented Nuclei (%)” value [11] was 36%. The “Population Healthy Nuclei (%)” value [11] was 47%, the “Population Hoechst High Intensity Objects (%)” value [11] was 4% and the “Population Membrane Permeable-Phenotype (%)” value [11] was 20%. For the same compound, the “Population Mitochondria Different-Phenotype (%)” value [11] was 26%, the “Population Mitotic Cells (%)” value [11] was 20% and the “Population Normal (%)” value [11] was 95%. The “Population Pyknosed Nuclei (%)” value [11] was 15%, the “Population Tubulin-Different-Phenotype (%)” value [11] was 14% and the “Total Cell Count” value [11] was 199. The “Population Apoptotic (%)” value [12] was 70%, the “Population Fragmented Nuclei (%)” value [12] was 21% and the “Population Healthy Nuclei (%)” value [12] was 65%. For the same compound, the “Population Hoechst High Intensity Objects (%)” value [12] was 6%, the “Population Membrane Permeable-Phenotype (%)” value [12] was 16% and the “Population Mitochondria Different-Phenotype (%)” value [12] was 36%. For the same compound, the “Population Mitotic Cells (%)” value [12] was 29%, the “Population Normal (%)” value [12] was 93% and the “Population Pyknosed Nuclei (%)” value [12] was 13%. The “Population Tubulin-Different-Phenotype (%)” value [12] was 10% and the “Total Cell Count” value [12] was 131.

— ChEMBL document CHEMBL5058577, “EUbOPEN Chemogenomics Library 2 (Multiplex)” (2022)
